A short description of the data set: Toxicity liver stage against HepG2, at 10uM. Format: cell-based. More on the design: test concentration 10 uM, cell line HepG2-A16-CD81EGFP. As to conditions: human, HepG2-A16-CD81EGFP cells; read-out: INHIBITION
Put shortly: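 Uninfected HepG2-A16-CD81EGFP cells, 3 × 10^3 per well, 1536-well, plated on prespotted compound at 10 μM final, parasite-free screening media added to match infected plates; puromycin 10 μM positive, DMSO 0.5% negative; run in parallel with 48 h PbLuc assay at 37 °C, 5% CO2; viability by CellTiter-Glo luminescence, normalized to controls.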
On to `CC1CCN(c2cc(NC(=O)C3CC3)ncn2)CC1`, for which the cytotoxicity at 10 µM is -8.67%.
To `COCCNC(=O)NCc1cc(-c2cccs2)n(C2CCCC2)n1` belongs -10.5%.
To `O=S(=O)(C1CC1)N1CC[C@]2(C[C@H](OCC3CCOCC3)CO2)C1` belongs 8.64%.
To `Cc1noc(C2CCC3(CCN(C(=O)c4cnn(C)c4)CC3)O2)n1` (stereo not given) belongs 8.77%; to `CCS(=O)(=O)N1CCC2(CC(=O)N(c3cncnc3)C2)C1` (stereo not given), -0.298%; to `COC[C@H]1CNC(=O)[C@@H]2CCN(Cc3cccc(C)n3)CC[C@H]12`, 16.7%.
In the case of `Cc1nnc(N2C[C@H](OCCCn3cccn3)[C@H]3OCCC[C@H]32)s1`, the cytotoxicity at 10 µM stood at 13.8%.
To `Cc1occc1C(=O)N1C[C@@H]2CCCO[C@@H]2[C@H](N(C)Cc2ccco2)C1` belongs 6.67%; to `Cn1cc(C[C@H]2[C@@H](O)CCN2C(=O)C2CCC2)cn1`, -7.44%; to `CSc1nc2cc(C)n(CC(=O)NC(C)C)c2c(=O)n1CC(C)C`, -4.1%.
To `CNc1oc(-c2ccc(OC)c(S(=O)(=O)N3CCCCC3)c2)nc1C#N` belongs 10.4%.
To `Cc1nn(C)c2c(N3CCN(C(=O)C4CCCCC4)CC3)ncnc12` belongs 12.3%; to `Cc1cc(C)n(CCNc2ncnc3c2NC(=O)CN3)n1`, 6.61%; to `CC(C)c1nccn1-c1cncc(C2CCCN(C3CCCCC3)C2)n1` (stereo not given), -9.97%.
Consider `Cc1cc(C(=O)Nc2ccc3c(c2)N(C)CCN(C)C3)on1`, for which the cytotoxicity at 10 µM is 7.34%.
`COc1c(CNCCc2c[nH]c3cc(F)ccc23)c(C(C)C)nn1C`: the cytotoxicity at 10 µM worked out at 4.64%.
To `CCOc1cccc(NC(=O)c2cc(C)on2)n1` belongs -2.14%; to `CCN(C)C(=O)c1cccc(C(=O)N(C)Cc2cccc(O)c2)c1`, 11.7%; to `c1ccc2c(c1)OCCC2NCc1ccc(N2CCOCC2)cc1` (stereo not given), -13.7%.
To `CCC1CN(C)c2ccccc2CN1C(=O)CCn1cncn1` (stereo not given) belongs -1.87%; to `O=C(NCC(O)Cc1ccccc1)c1ccc2[nH]c(=O)[nH]c2c1` (stereo not given), 4.14%; to `Cc1cc(C)nc(NC2CCN(CCOC(C)C)CC2)n1`, -10.8%.
To `N#CCCN(Cc1ccco1)C(=O)CCCNC(=O)c1ccccc1` belongs 8.15%; to `COc1ccc2c(c1)NC(=O)C2OC(=O)CC(C)(C)C` (stereo not given), 2.41%.
Consider `Cc1noc(C)c1C(=O)NCc1cc[nH]n1`, for which the cytotoxicity at 10 µM worked out at 9.31%.
To `CCC(=O)NCC(=O)Nc1c(C)cnn1Cc1cc(F)ccc1F` belongs -2.59%; to `NC(=O)C1CCCN1Cc1cccc(NC(=O)c2ccc(Cl)cc2F)c1` (stereo not given), 18.6%; to `O=C(C(CNCc1ccco1)c1ccccc1)N1CCOCC1` (stereo not given), -2.1%.
To `N#Cc1cccc(OCCN2CCCC2C(=O)Nc2nccs2)c1` (stereo not given) belongs 2.94%; to `CC(C)(C)c1nnc(CN(Cc2cccs2)CC2CCCO2)o1` (stereo not given), 15.8%.
To `Oc1ccc(N(CCc2ccccc2)CCn2cncn2)cc1` belongs 4.21%.
As for `COCc1cccc(NC(C(N)=O)c2ccc(Br)cc2)c1` (stereo not given), the cytotoxicity at 10 µM amounted to 2.94%.
With `Cc1noc(C)c1CS(=O)(=O)CC(=O)N(C)Cc1cccc(F)c1`, the cytotoxicity at 10 µM was -8.1%.
To `Cc1cc(C(=O)NS(=O)(=O)Cc2ccon2)c(C)o1` belongs 4.42%.
To `CC(C)N(Cc1ccc(C#N)cc1)C(=O)Nc1ccncc1` belongs 3.9%.
As for `COCCc1noc(CN(C)c2nccc(C)n2)n1`, the cytotoxicity at 10 µM worked out at 9.34%.
To `CC(C)CC(C#N)NC(=O)c1ccc(Oc2cccnc2)cc1` (stereo not given) belongs -11.4%.
To `CN1CCCC(NC(=O)c2ccc(C(=O)c3cc[nH]c3)cc2)C1` (stereo not given) belongs 11.9%.
To `Cc1ccc(CN(C)Cc2nc3ccc(F)cc3[nH]2)cn1` belongs -5.16%.
As for `CCCc1nnc(N2CCN(c3ccccc3F)CC2)o1`, the cytotoxicity at 10 µM stood at 5.85%.
For the molecule `CC(NC(=O)C1CCN(C(=O)C2CC2)CC1)c1nncn1C(C)C` (stereo not given), the cytotoxicity at 10 µM was 1.33%.
For the molecule `CSCCC(=O)N1CCC(c2nccn2CCN(C)C)CC1`, the cytotoxicity at 10 µM is -4.17%.
To `Cc1cc(C)n(CC(=O)N2CCCCC2CCN2CCCC2=O)c(=O)n1` (stereo not given) belongs 5.09%; to `CC(C)(C)C(=O)N1CCC(n2cc(C3(O)CCCC3)nn2)CC1`, 3.15%; to `COCc1nnc(C(=O)N2CCCC(O)C2)o1` (stereo not given), 1.31%.
Consider `CCc1cc(CN(C)C(=O)CN2CC3(CCNCC3)OC2=O)on1`, for which the cytotoxicity at 10 µM was found to be 0.394%.
To `CC(C(=O)O)N1CCc2onc(-c3ccc(F)c(F)c3)c2C1` (stereo not given) belongs 14.9%; to `O=C(c1cc(Cn2ccc3ccccc32)[nH]n1)N1CCC[C@H]1CO`, -1.99%.
Consider `N[C@H]1CN(S(=O)(=O)N2CCCC2)C[C@@H]1c1ccccc1`, for which the cytotoxicity at 10 µM was found to be 6.86%.
To `Cc1ccc(C(=O)NS(=O)(=O)c2ccccc2Br)c(=O)[nH]1` belongs -0.704%.
Turning to `Cc1nc(C2CCCN2CC(=O)NCCc2ccc(Cl)cc2)no1` (stereo not given), the cytotoxicity at 10 µM was determined as 8.52%.
To `Cc1cc(CNC(=O)N(Cc2ccc(F)cc2F)C2CC2)no1` belongs -18.5%; to `COc1ccc2cc(C(=O)N3CCCC(n4ccnc4C)C3)[nH]c2c1` (stereo not given), -9.74%; to `CCN1CCN(C2CCN(Cc3nc(C)c(C)o3)CC2)C1=O`, -9.92%.
To `Cc1nc(CN2CCCC(NCCOc3ccccc3C#N)C2)no1` (stereo not given) belongs -1.13%; to `O=C(NCCNC(=O)c1scnc1Cl)c1ccccc1Cl`, -0.524%.
To `O=C(NCCc1coc(-c2ccccc2)n1)NC1CC1` belongs -18.5%; to `CNS(=O)(=O)Cc1ccc(CNc2cncc(-n3cccn3)n2)cc1`, -4.66%.
For the molecule `CN(Cc1ccsc1)C(=O)c1cccc(NS(C)(=O)=O)c1`, the cytotoxicity at 10 µM was -5.72%.
To `CC(NC(=O)NCCCN(C)C)c1ccc2c(c1)CCC(=O)N2` (stereo not given) belongs -8.03%.
On to `Cc1ncsc1C(=O)NC1CCN(Cc2cccnc2)CC1`, for which the cytotoxicity at 10 µM is -7.49%.
As to `CC(C)c1cc(NC(=O)CN2CCc3c(nc(C(C)C)n3C)C2)on1`, the cytotoxicity at 10 µM was -12.3%.
To `Cc1ccc(CN2Cc3ccccc3OC3(CCC(CO)CC3)C2)o1` (stereo not given) belongs -13.7%.
To `COCCNC(=O)[C@H]1CN(Cc2cccs2)C[C@H]2OCC[C@@H]12` belongs 4%; to `COc1ccc(CN2CCOC3(CCCN(c4cnccn4)C3)C2)cc1` (stereo not given), 10.5%.
To `c1cncc(O[C@@H]2CC[C@H]3[C@H]2OCCN3C2CCCC2)c1` belongs 1.76%; to `O=C1NC(c2ccccc2)=N[C@@]12CC[C@@H]1CN(CC3CC3)C[C@@H]12`, 9.79%.
For `CNC(=O)CN1CCOCC2(CN(CCC(F)(F)F)CCO2)C1` (stereo not given), the cytotoxicity at 10 µM was determined as 3.59%.
To `COCCN1C[C@@H]2[C@@H](OC)CCN(Cc3ccncc3)[C@@H]2C1` belongs 5.16%; to `CC(C)=CCN1C[C@@H]2CC[C@H]1CN(S(=O)(=O)c1cccnc1)C2`, 3.26%.

For the origin of these results see ChEMBL document CHEMBL4513216, “Probing the Open Global Health Chemical Diversity Library for Multistage-Active Starting Points for Next-Generation Antimalarials” (ACS Infect Dis, 2020).
